The source made the active and inactive calls.
What was measured:
[1] = Metabolic stability in mouse liver microsomes assessed as clearance per mg protein at 5 uM preincubated for 10 mins followed by UDPGA addition and measured upto 60 mins by LC-MS/MS analysis; format: ADME, Microsome; settings: time < 70 min, read-out: CLH
Procedure, shortened: (§1)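 Compound at 5 μM final, in duplicate, from a 1 mM DMSO solution. Pre-incubated 10 min at 37 °C with human or mouse liver microsomes (0.5 mg/mL) in 50 mM potassium phosphate pH 7.4 with 3 mM MgCl2. The reaction was started with an NADPH-regenerating mix plus UDPGA. Samples taken at 0–60 min were quenched in ACN and analysed by LC–MS/MS. A no-cofactor control was included; 7-ethoxycoumarin and 7-hydroxycoumarin served as references.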

[2] = Metabolic stability in human liver microsomes assessed as clearance per mg protein at 5 uM preincubated for 10 mins followed by UDPGA addition and measured upto 60 mins by LC-MS/MS analysis; format: ADME, Microsome; settings: time < 70 min, read-out: CLH; procedure, shortened: as §1
[3] = Induction of LDL uptake in human HepG2 cells incubated for 2 hrs in presence of 10 nM PCSK9 by fluorescent plate reader analysis (reference value: 51.69 +/- 15.30 %); format: functional
[4] = Induction of LDLR expression in human HepG2 cells membrane in presence of 10 nM PCSK9 (reference value: 39.71 +/- 2.05%); format: functional
[5] = tested on: HepG2; assay: Cytotoxicity against human HepG2 cells assessed as reduction in cell viability upto 10 uM after 48 hrs by MTT assay; format: toxicity, cell-based; settings: hepg2, 48 h
Procedure, shortened: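 HepG2 cells treated 48 h with compound at 0.1–10,000 nM; viability read by MTT versus untreated control cells. Mean ± SD of three experiments run in triplicate.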

[6] = Induction of LDLR expression in human HepG2 cells membrane in presence of 1 nM PCSK9 (reference value: 39.71 +/- 2.05%); format: functional
[7] = biological target: Proprotein convertase subtilisin/kexin type 9 (Homo sapiens) (UniProt Q8NBP7); assay: Inhibition of PCSK9 mediated epinephrine induced platelet aggregation in human platelet rich plasma assessed as prevention of AUC increase at 10 nM preincubated for 15 mins followed by PRP addition by light transmission aggregometry assay
Proprotein convertase subtilisin/kexin type 9 (Homo sapiens), sequence (Q8NBP7 31-152 limits assumed): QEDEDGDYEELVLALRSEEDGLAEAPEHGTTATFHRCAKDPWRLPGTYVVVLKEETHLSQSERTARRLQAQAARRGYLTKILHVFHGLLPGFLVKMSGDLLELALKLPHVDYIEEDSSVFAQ
Proprotein convertase subtilisin/kexin type 9 (Homo sapiens), sequence (Q8NBP7 153-692 limits assumed): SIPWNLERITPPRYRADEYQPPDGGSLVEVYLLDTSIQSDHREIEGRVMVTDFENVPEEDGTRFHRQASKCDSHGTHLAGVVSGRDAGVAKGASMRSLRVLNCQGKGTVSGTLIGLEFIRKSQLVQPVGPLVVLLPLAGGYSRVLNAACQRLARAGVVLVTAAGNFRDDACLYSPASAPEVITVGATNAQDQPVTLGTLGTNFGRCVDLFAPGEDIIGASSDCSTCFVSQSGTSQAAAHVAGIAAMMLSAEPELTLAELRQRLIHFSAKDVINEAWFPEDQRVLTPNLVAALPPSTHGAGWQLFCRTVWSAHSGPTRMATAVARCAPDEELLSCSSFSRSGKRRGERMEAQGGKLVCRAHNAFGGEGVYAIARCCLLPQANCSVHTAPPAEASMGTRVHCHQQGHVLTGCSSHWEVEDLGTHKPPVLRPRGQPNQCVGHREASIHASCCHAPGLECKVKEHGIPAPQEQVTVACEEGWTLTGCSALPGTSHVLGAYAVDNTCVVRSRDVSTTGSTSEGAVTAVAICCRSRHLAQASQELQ
Procedure, shortened: (§2)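 PRP from healthy donors (n = 5), prepared by centrifuging whole blood 10 min at 100g at room temperature without brakes. Recombinant PCSK9 (5 μg/mL) preincubated with compound for 15 min at room temperature, then added to PRP for 2 min at 37 °C. Aggregation triggered by subthreshold epinephrine (0.16 μM) and followed by light transmission aggregometry. Lag time and area under the curve were scored.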

[8] = Induction of LDL uptake in human HepG2 cells incubated for 2 hrs in presence of 1 nM PCSK9 by fluorescent plate reader analysis (reference value: 51.69 +/- 15.30 %); format: functional
[9] = biological target: Proprotein convertase subtilisin/kexin type 9 (Homo sapiens) (UniProt Q8NBP7); assay: Inhibition of PCSK9 mediated epinephrine induced platelet aggregation in human platelet rich plasma assessed as prevention of lag time reduction at 10 nM preincubated for 15 mins followed by PRP addition by light transmission aggregometry assay; procedure, shortened: as §2

microsomal CLint at 5 µM [1]	microsomal CLint at 5 µM [2]	SMILES	Activity [5]	other results
533 µL/min/mg	390 µL/min/mg	O=c1ccc2ccc(O)cc2o1 [UMBELLIFERONE]		
		C#Cc1ncc(-c2ncc(-c3ccc4ccccc4c3)n2CCCC(C)(C)C)n1CCCCCNC	Non-Toxic	Activity [3]: 81.87%; Activity [4]: 91.1%
		CNCCCCCn1c(-c2ncc(-c3ccc4ccccc4c3)n2CCCC(C)(C)C)cnc1I	Non-Toxic	Activity [6]: 101.1%; inhibition [7]: Active; Activity [8]: 103.47%; inhibition [9]: Active
291 µL/min/mg	46.1 µL/min/mg	CCOc1ccc2ccc(=O)oc2c1 [ETHOXYCOUMARIN]		
